# SENP1 FRET inh: blocks the human SENP1 SUMO protease catalytic domain; Q9P0U3; recombinant SENP1 catalytic domain, CyPet-SUMO1-YPet FRET cleavage; inhibition, % at 10 µM; 360,000 tested, 0.21% active;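 active = inhibition at least 30% at 10 µM, raw YFP signal under a set limit, fluorescence ratio 0.5 to 1.5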;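 note: 0% = enzyme with DMSO and 100% = no enzyme wells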
# Target sequence (Q9P0U3 419-644 limits assumed): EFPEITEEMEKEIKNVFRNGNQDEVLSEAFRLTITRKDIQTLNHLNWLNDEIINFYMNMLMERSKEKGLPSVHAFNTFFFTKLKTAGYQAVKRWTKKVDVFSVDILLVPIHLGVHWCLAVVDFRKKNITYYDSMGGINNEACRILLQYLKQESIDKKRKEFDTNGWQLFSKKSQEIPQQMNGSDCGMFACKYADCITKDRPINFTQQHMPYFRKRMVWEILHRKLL
#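 Controls: no-enzyme wells low, DMSO-plus-enzyme wells high control. Test system: human recombinant His6-tagged SENP1 catalytic domain enzyme. Reagent: SFCypet-SUMO1-SFYpet FRET protein substrate, 25 nM final. Doses: one dose per compound, 10 µM, 0.5% DMSO. Detection: FRET, CFP and YFP emission. Timing: 50 min reaction at room temperature.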
# GRIN3A LBD mod: modulates the human NR3A ligand-binding domain. NR3A LBD differential scanning fluorimetry, Tm shift; 0% = protein alone, 100% = glycine-bound protein. Tm shift relative to glycine control, % at 25 µM. 340,000 tested, 2.5% active. AID 1259313;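 active = melting temperature shift of at least 10% of the positive control shift, at one fixed dose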
# NadD block: inhibitors of Staphylococcus aureus NadD | purified NadD enzyme, colorimetric absorbance read-out | inhibition, % at 20 µM | 360,000 tested, 0.78% active; in the data active = inhibition above about 26%
# ATG4B inh: blocks human ATG4B protease cleavage of LC3 substrate | 340,000 tested, 0.51% active | ATG4B cleavage of LC3-PLA2, NBD-HPC fluorescence, 1 h | inhibition, % at 8.33 µM | Q9Y4P1; in the data active = inhibition above about 40%
# UCH37 DUB inh: human UCH37 deubiquitinating enzyme inhibition; inhibition, % (concentration not given with the values); 330,000 tested, 0.33% active; purified proteasome/UCH37, Ub-AMC cleavage fluorescence;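 active = mean inhibition over replicate wells above about 20%, limit read from the data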;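 note: 0% = compound-free wells with enzyme and 100% = wells lacking proteasome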
# Target sequence (Q9Y5K5 whole entry, looked up): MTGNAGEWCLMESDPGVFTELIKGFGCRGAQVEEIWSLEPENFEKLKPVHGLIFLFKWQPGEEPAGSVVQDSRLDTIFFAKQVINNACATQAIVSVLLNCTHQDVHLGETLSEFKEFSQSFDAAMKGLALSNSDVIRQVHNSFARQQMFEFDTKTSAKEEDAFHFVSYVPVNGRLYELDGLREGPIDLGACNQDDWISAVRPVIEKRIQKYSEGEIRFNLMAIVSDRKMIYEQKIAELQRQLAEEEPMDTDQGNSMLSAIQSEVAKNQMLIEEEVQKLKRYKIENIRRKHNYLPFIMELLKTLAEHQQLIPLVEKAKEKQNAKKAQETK
#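 Reagent: Ub-AMC substrate; assay system: Proteasome-associated human UCH37 deubiquitinase; controls: no-proteasome and no-compound wells; read-out: % inhibition of Ub-AMC cleavage fluorescence; timing: 30 min preincubation with enzyme, 25 min cleavage at room temperature; signal: AMC fluorescence from Ub-AMC cleavage, excitation 355 nm, emission 460 nm; buffer or medium: Tris-HCl pH 7.4 plus ovalbumin, ATP-MgCl2, DTT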
# ATG4B confirm: confirmation of human ATG4B inhibitors. shares compounds with ATG4B inh. ATG4B protease fluorescent substrate cleavage assay. inhibition, % at 8.33 µM. 320 tested, 92% active. AID 504757; in the data active = inhibition above about 39%
# PLA2 counter: counter-screen for ATG4B inhibitors: human phospholipase A2 | shares compounds with ATG4B inh | purified PLA2, NBD-C6-HPC fluorescence, 45 min | inhibition, % at 8.33 µM | 1,600 tested, 66% active | AID 588402; in the data active = inhibition above about 50%
# UCH37 confirm: reconfirmed inhibitor of human deubiquitinase UCH37. shares compounds with UCH37 DUB inh. AID 624100. inhibition, % at 20 µM. Proteasome-bound UCH37, Ub-AMC cleavage fluorescence. 480 tested, 27% active;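 active = average inhibition over replicates above about 50%, so the earlier screening hit is confirmed, limit read from the data; inactive = the rest, counted as false positives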;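 note: based on cleavage rate fitted by regression over a 30 min kinetic read; 0% = proteasome plus Ub-AMC and 100% = Ub-AMC without proteasome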
# NadD inh conf: confirmation of Staphylococcus aureus NadD inhibitors; shares compounds with NadD block; purified S. aureus NadD, colorimetric enzyme assay; inhibition, % at 20 µM; 2,000 tested, 13% active; in the data active = inhibition mostly above about 42%, no sharp cut-off; inactive = mostly below about 42%
# * hit, by the source's call; i = inactive; x = no result given. Compounds with a hit are over-represented: about 3.6% of the library has one in this group of screens.
SMILES,SENP1 FRET inh,GRIN3A LBD mod,NadD block,ATG4B inh,UCH37 DUB inh,PLA2 counter,NadD inh conf,others
Nc1ccc2nc(C3CCCCC3)[nH]c2c1,-4,-1,2,-6,1,x,x,
C/C(C=NNC(=O)c1cc(-c2ccc(Cl)cc2)nc2ccccc12)=C\c1ccco1,x,x,x,x,0,x,x,
CC1CCCCC1NC(=O)COC(=O)c1c2c(nc3ccccc13)/C(=C/c1ccco1)CC2 (configuration not stated),-23,-11,85*,53*,-28,45,42,ATG4B confirm=75*
Cc1cc(C)c(Nc2cc(S(=O)(=O)O)c(N)c3c2C(=O)c2ccccc2C3=O)c(C)c1,-28,547*,30*,49*,34*,72*,x,UCH37 confirm=93*
O=C(CCC(=O)c1ccc(Oc2ccccc2)cc1)Nc1cccc(Cl)c1,0,2,4,3,-6,x,x,
O=C(O)c1cccc(NC(=S)N/N=C/c2ccccc2OCc2cccc(Br)c2)c1,-1,-12,51*,47*,x,54*,72*,
COc1ccc(NC(=O)CN(C)C(=O)c2oc3c(ccc4ccccc43)c2C)cc1,-12,-10,4,-20,-3,x,x,
O=S(=O)(Nc1c(S(=O)(=O)c2ccccc2)c2nc3ccccc3nc2n1C1CCCCC1)c1ccccc1,-75,-2,32*,45*,i,50*,48*,
CCNc1ccc(Br)cc(C(=O)/C=C/c2ccccc2Cl)c1=O,-11,-3,34*,51*,8,-7,18,
O=C(Nc1cccc(N=Cc2cc(Br)cc(Br)c2O)c1)c1ccco1,-26,6,41*,69*,0,60*,21,
Cc1ccc(S(=O)(=O)N2[C@@H](c3ccc(C(C)(C)C)cc3)C(C(=O)O)=CC[C@H]2c2cccc(Cl)c2)cc1,0,-1,17,41*,8,61*,x,
COc1cc([N+](=O)[O-])cc(C=NNC(=O)c2cccnc2)c1O,x,x,x,x,17,x,x,
CNC(=O)CSc1nc2ccccc2c(=O)n1C1CCCCC1,2,-1,1,13,3,x,x,
COC(=O)CCC(=O)OC1(C)C(=O)C=C2C=C(C3CC3)N(C3CC3)C=C2C1=O (configuration not stated),-40,-2,-1,-6,2,x,x,
O=C(CSc1ccc(Br)c2cccc(Cl)c12)Nc1ccc(S(=O)(=O)Nc2nccs2)cc1,1,13*,71*,48*,4,53*,31*,
Cc1ccccc1NC(=O)c1ccc(NS(=O)(=O)c2cc(C(C)(C)C)cc(C)c2C)cc1,4,13*,41*,47*,2,42,26,
CC(C(=O)Nc1ccccc1-c1ccccc1)N1CCN(C(=O)c2ccccc2)CC1 (configuration not stated),-2,-4,-9,28,3,x,x,
N=C1SC(c2ccccc2)C(=O)N1c1ncc(Cc2ccccc2Cl)s1 (configuration not stated),1,-3,50*,79*,-1,80*,50*,
Nc1ccc(C(=O)Nc2nc3ccccc3s2)cc1,-2,8,0,4,-7,x,x,
O=C(CSc1nncc2ccccc12)Nc1cccc(C(=O)O)c1,4,-1,-2,0,5,x,x,
CCOc1cc(/C=C2\N=C(SCC)SC2=O)cc([N+](=O)[O-])c1OC(C)=O,5,6,30*,76*,9,75*,3,
Cc1c(C(=O)NN=Cc2cccc(O)c2)nnn1-c1nonc1N,x,x,x,x,6,x,x,
Nc1nnc(CC(=O)NN=Cc2ccc(-c3ccc(Cl)cc3Cl)o2)s1,x,x,x,x,-8,x,x,
O=C(NC(=S)Nc1ccccc1)c1cccs1,2,0,-6,7,3,x,x,
O=C(NCc1ccccc1)c1ccc2nc(-c3ccco3)c(-c3ccco3)nc2c1,-22,-11,45*,44*,-16,31,7,
SMILES,SENP1 FRET inh,GRIN3A LBD mod,NadD block,ATG4B inh,UCH37 DUB inh,PLA2 counter,NadD inh conf,others
Cc1cc([N+](=O)[O-])cc(C)c1OCC(=O)NN=Cc1ccc(OC(=O)c2ccccc2)cc1,x,x,x,x,3,x,x,
CCCc1cc(=O)[nH]c(SCC(=O)N2N=C(c3ccc(Cl)cc3)CC2c2ccco2)n1 (configuration not stated),-14,-7,35*,48*,-3,40,50*,ATG4B confirm=73*
O=c1[nH]c(=S)[nH]c2c1C(c1ccc(Br)cc1)c1c([nH]c(=S)[nH]c1=O)O2,-118,8,20,53*,27*,1,x,ATG4B confirm=15;UCH37 confirm=38
O=C(O)c1ccc(S(=O)(=O)/N=C2\C=C(Nc3ccccc3F)C(=O)c3ccccc32)cc1,1,4,9,77*,93*,75*,x,UCH37 confirm=99*
CCc1nnc(NS(=O)(=O)c2ccc(N/C=C\C(=O)c3ccc4ccccc4c3)cc2)s1,-64,14*,30*,50*,-18,11,50*,ATG4B confirm=59*
CCCCCCNC(=O)CC(c1ccccc1)c1cc(Br)ccc1O (configuration not stated),1,12*,-3,41*,2,56*,x,
COc1cc(-c2nnc(SCc3ccccc3Cl)o2)cc(OC)c1OC,1,4,-9,-1,-2,x,x,
CCCCn1c(NC(=O)c2ccccc2)c(C#N)c2nc3ccccc3nc21,-21,8,33*,55*,-126,60*,43,
O=C(NN=Cc1ccccc1O)C1SCCCS1,x,x,x,x,-36,x,x,
Cn1c(-c2c(N)n(CCCc3ccccc3)c3nc4ccccc4nc23)nc2ccccc21,-27,7,35*,42*,-49,52*,10,
O=C(CCC(=O)Nc1ccccc1)NN=Cc1ccco1,x,x,x,x,3,x,x,
COc1ccccc1NS(=O)(=O)c1cccc(-n2c(O)c(C=Nc3ccccc3C(=O)O)c3ccccc3c2=O)c1,-68,2,31*,51*,14,74*,54*,
COc1ccc(C(=O)Nc2cccc(/C=C(\CCC(=O)O)c3nc4ccccc4s3)c2)cc1,-15,-6,55*,59*,-26,74*,29,
C=CCNC(=S)NN=Cc1cn(C)c2ccccc12,x,x,x,x,7,x,x,

# Screens: PubChem, several laboratories
